Screening results deposited in PubChem by Sanford-Burnham Center for Chemical Genomics.
HKDC1 inh: inhibitors of human hexokinase HKDC1 | Q2TB90 | recombinant HKDC1, G6PDH/diaphorase resazurin coupled fluorescence | inhibition, % at 20 µM | 340,000 compounds, 0.16% hits | AID 493160;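 active = inhibition above about 35% when tested at 20 µM, limit read from the data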;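 note: plate controls were DMSO wells with enzyme for no effect and DMSO wells lacking enzyme for full effect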
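Test system: recombinant HKDC1 (HK5) hexokinase enzyme, produced in-house; Amount: enzyme 5 µg/mL final; Buffer or medium: Tris pH 8.0 buffer with MgCl2, Tween-20, BSA, BME; Reagent: glucose and ATP substrates; Doses: 20 µM test compound, 1% DMSO; Incubation: 90 min reaction incubation at room temperature, dark; Detection: resorufin fluorescence at 613 nm.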
A3A deaminase: human APOBEC3A DNA deaminase inhibition; AID 493011; 330,000 compounds, 0.41% hits; P31941; inhibition, % at 20 µM; recombinant A3A, FAM/TAMRA ssDNA deamination fluorescence;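 active = at least 40% inhibition at 20 µM here, with at most 30% in a related deaminase screen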;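 note: plate controls were A3A with DMSO for no effect and wells lacking A3A enzyme for full effect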
Target sequence (P31941 whole entry, looked up): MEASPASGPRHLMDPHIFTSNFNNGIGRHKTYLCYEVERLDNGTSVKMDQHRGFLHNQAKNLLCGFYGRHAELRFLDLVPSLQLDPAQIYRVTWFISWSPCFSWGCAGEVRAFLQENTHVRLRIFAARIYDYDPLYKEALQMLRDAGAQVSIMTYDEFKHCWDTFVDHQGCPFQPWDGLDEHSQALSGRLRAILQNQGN
PfG6PD inh: PfG6PD (Plasmodium falciparum) enzyme inhibition. PfGluPho enzyme, NADPH resazurin-diaphorase fluorescence. inhibition, % at 20 µM. 350,000 compounds, 0.78% hits. AID 504690;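 active = inhibition reaching at least a set limit at 20 µM in the primary screen, cut at about 59% in these data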;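 note: 0% = DMSO wells with substrate and 100% = DMSO wells lacking glucose-6-phosphate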
hiPSC survival: enhancers of human iPSC single-cell survival; hiPSC single-cell survival, ATPlite luminescence; 100% = ROCK inhibitor wells, 0% = DMSO; survival enhancement, % at 20 µM; 360,000 compounds, 0.044% hits; AID 602274; in the data active = survival enhancement above about 18%;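 note: cells exposed to compounds for 16 hours before the ATP read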
APOBEC3G inh: APOBEC3G (human) deaminase inhibition. 330,000 compounds, 0.28% hits. Q9HC16. recombinant A3G, ssDNA deamination FAM/TAMRA fluorescence. inhibition, % at 20 µM;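 active = inhibition of at least 40% at 20 µM, with no more than 30% in the related APOBEC3A deaminase screen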;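 note: plate controls were DMSO wells with A3G for no effect and wells lacking A3G enzyme for full effect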
A3A conf: confirmation of human APOBEC3A DNA deaminase inhibitors | shares compounds with A3A deaminase | recombinant A3A, ssDNA deaminase UDG fluorescence assay | inhibition, % at 20 µM | 1,400 compounds, 63% hits | AID 493151;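 active = inhibition reaching a set limit, 80% of the first screen's cutoff, at 20 µM in any replicate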;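 note: plate controls were DMSO wells with A3A for no effect and wells lacking A3A enzyme for full effect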
UDG A3A counter: UDG inhibition in APOBEC3A counter-screen. shares compounds with A3A deaminase. 1,000 tested, under 10 active. inhibition, % at 20 µM. UDG counterscreen, FAM/TAMRA uracil oligo fluorescence; call rule not given here
The depositor's hits bear a star; . = no result given. A selection: hits, their analogues and other compounds. The true share with any hit is near 1.4%.

SMILES | HKDC1 inh | A3A deaminase | PfG6PD inh | hiPSC survival | APOBEC3G inh | A3A conf | UDG A3A counter
CN1CCN(C(=O)CCc2nnc3ccc(N4CCC5(CC4)OCCO5)nn23)CC1 | -5 | -3 | 5 | 0 | -5 | . | .
COC(=O)Cn1cc(/C=N/NC(=O)COc2cccc3cccnc23)c2ccccc21 | -6 | 2 | -2 | -2 | -5 | . | .
CCN1C(=NCCOC)N[C@@H](c2cccs2)C(C(=O)OC)=C1C | -4 | 58* | 1 | -3 | 17 | 67* | -5
CN(CC(=O)Nc1ccccc1Br)C(=O)c1cc([N+](=O)[O-])ccc1N1CCOCC1 | 2 | 42* | -15 | 0 | 7 | -1 | .
C[N+]1(CN2C(=O)C3C4C=CC(C4)C3C2=O)CCCCC1 (stereo not drawn) | -4 | 68* | 3 | -1 | 25 | 68* | -2
COc1ccc(Cn2nnnc2C(C(C)C)N2CCN(c3ccccc3OC)CC2)cc1 (stereo not drawn) | 4 | -3 | -10 | 0 | -9 | . | .
CCOc1ccc2oc(C(=O)N3CCN(c4ccccc4OCC)CC3)c(C)c2c1 | 0 | 1 | 16 | 0 | -2 | . | .
CN(C)c1cccc(C(=O)OCc2cc(=O)oc3cc(O)ccc23)c1 | 5 | 74* | -4 | 0 | 19 | 75* | -2
CC(Oc1ccccc1Cl)C(=O)Nc1ccc(S(=O)(=O)Nc2nccs2)cc1 (stereo not drawn) | 6 | 2 | -49 | 0 | -3 | . | .
COc1ccc(N2CC(C(=O)Nc3nnc(SCC(=O)N4CCOCC4)s3)CC2=O)cc1 (stereo not drawn) | -5 | -2 | 27 | 0 | -5 | . | .
O=C(O)C1C2C=CC(C2)C1C(=O)N1CCN(C/C=C/c2ccccc2)CC1 (stereo not drawn) | -1 | 47* | -5 | -1 | 0 | 1 | .
CCc1cccc(NC(=O)Cn2c3[n+](c4ccc(C(F)(F)F)cc42)CCCCC3)c1 | -13 | 62* | -3 | -1 | 17 | 78* | -4
CCOC(=O)CCSc1nc(C)c2cc(OC)ccc2n1 | -6 | 4 | 3 | -1 | 8 | . | .
Cc1ccccc1-c1nnn(Cc2cccc(S(=O)(=O)N3CCOCC3)c2)n1 | 2 | -1 | -1 | 0 | -7 | . | .
Cc1ccc(/C=N/Nc2nc(N3CCOCC3)nc(N3CCOCC3)n2)o1 | -6 | 53* | 1 | 1 | -3 | 33* | 2
COc1cccc2c1C(=O)c1c(O)c3c(c(O)c1C2=O)C[C@](O)(C(C)=O)C[C@H]3O[C@@H]1C[C@@H](N)[C@@H](O)[C@@H](C)O1 | 18 | 50* | -17 | -5 | 24 | 42* | .
Cc1nc(SCCOc2ccc(F)cc2)c2ccccc2n1 | -10 | 51* | 2 | -1 | 15 | 76* | 6
CCN1CCN(S(=O)(=O)c2ccc(Cl)c(C(=O)Nc3cc(Cl)ccc3N3CCOCC3)c2)CC1 | -4 | 54* | 1 | 0 | 28 | 58* | 0
COc1ccc(NC(=O)c2cc(F)cc(F)c2)cc1Cl | -2 | -2 | 0 | 3 | -5 | . | .
COc1cc(CNc2ccc3[nH]c(=O)[nH]c3c2)ccc1OCC(=O)NC(C)(C)C | 6 | 1 | 46 | -2 | -1 | . | .
Cc1ccc(C)c(SCC(=O)OCC(=O)c2ccco2)c1 | -7 | 54* | 8 | -3 | 15 | 51* | -2
COC(=O)c1cc(S(=O)(=O)NCc2cccs2)c[nH]1 | -4 | 1 | -15 | 0 | -2 | . | .
CCN1C(=NCc2ccccc2)N[C@@H](c2ccccc2)[C@H](C(=O)OC)[C@H]1C | 2 | 55 | -17 | 2 | 32 | . | .
COc1ccccc1/C=N/n1cnnc1 | -3 | -2 | 5 | 3 | -2 | . | .
C/C(CC(=O)Nc1ccc(Cl)c(Cl)c1)=N\NC(=O)C(=O)N1CCCCC1 | -12 | 62* | 2 | 2 | 9 | 16* | -1
CSc1cccc(NC(=O)C2CC(=O)N(Cc3ccccc3)C2)c1 (stereo not drawn) | -3 | 52* | 11 | 0 | 28 | -1 | .
C(=N\Nc1nc2ccccc2[nH]1)/c1ccc2ncccc2c1 | 14 | 1 | -3 | 0 | -6 | . | .
